Data set [1] can be described thus: Binding affinity to His6-tagged Hepatitis C virus Con 1b NS5B delta21 RNA dependent RNA polymerase expressed in Escherichia coli Rosetta 2 (DE3) by surface plasmon resonance analysis. Details: species or system Hepatitis C virus (isolate Con1). Summed up: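 Surface plasmon resonance binding to NS5B polymerase of the stated genotype; association and dissociation rate constants measured, from which Kd and residence half-life were derived; median Kd reported.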
Background: In SPR one partner is held on a chip, and binding of the other changes the refractive index at the surface.

Data set [2] can be described thus: Cytotoxicity against human MT4 cells. The format is cell-based.
A short description of data set [3]: Cytotoxicity against human HuH7 cells. The format is cell-based, Huh-7.
Data set [4] has as its system Hepatitis C virus. Description: Antiviral activity against Hepatitis C virus genotype 1b infected in human HuH7 cells after 72 hrs by luciferase reporter gene assay in presence of 40% human plasma relative to control. The format is functional, Hepacivirus hominis, Huh-7. A general note: Reporter assays use an easily measured gene product as a stand-in for the process of interest.

Data set [5] relates to Hepatitis C virus. The experiment in a line: Antiviral activity against Hepatitis C virus genotype 1b infected in human HuH7 cells after 72 hrs by luciferase reporter gene assay. The format is functional, organism-based, Hepacivirus hominis. Conditions: Huh-7, 72 h.
Data set [6] in a line: Drug uptake in Sprague-Dawley rat liver at 10 mg/kg, po after 7 hrs. The format is ADME, organism-based. To be noted: read-out: Drug uptake. Details: dose 10 mg/kg, route oral.
A short description of data set [7]: Drug metabolism in rat liver microsomes after 15 mins. The format is ADME. To be noted: read-out: Drug metabolism.
Data set [8] in a line: Drug metabolism in human liver microsomes at 5 uM after 15 mins. The format is ADME. Conditions: read-out: Drug metabolism. Summed up: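 Stability in human liver microsomes: test compound at 5 μM, incubated 15 min; reported as percentage of compound metabolized.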
The nature of data set [9]: Oral bioavailability in Sprague-Dawley rat at 10 mg/kg. The format is ADME, organism-based. To be noted: in vivo.
Data set [10] in a line: Ratio of drug level in liver to plasma in Sprague-Dawley rat at 10 mg/kg, po after 7 hrs. The format is ADME, organism-based. Details: dose 10 mg/kg, route oral.
Data set [11] in a line: Plasma clearance in Sprague-Dawley rat at 2 mg/kg, iv and 10 mg/kg, po. The format is ADME, organism-based.
The subject of data set [12] is Hepatitis C virus. The experiment in a line: Antiviral activity against Hepatitis C virus genotype 1b infected in human HuH7 assessed as rebound of replicon RNA at 0.25 uM preincubated for 2 weeks followed by 3 week rebound phase by RT-PCR analysis. Conditions: Hepacivirus hominis, Huh-7. The format is functional, organism-based. Summed up:
(§1)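 Huh7-Luc replicon cells incubated 14 days with compound alone or in combination, followed by a 3-week rebound phase without inhibitor; replicon RNA followed for clearance and rebound.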
On the technique in general: In antiviral work, replicon cells carry a viral genome segment that copies itself.

Data set [13] has as its system Hepatitis C virus. Description: Antiviral activity against Hepatitis C virus genotype 1b infected in human HuH7 assessed as suppression of formation of resistant colonies at 0.2 uM preincubated for 2 weeks followed by 3 week rebound phase by RT-PCR analysis. To be noted: Hepacivirus hominis, Huh-7. The format is functional, organism-based. Summed up:
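Colony formation test in Huh7-Luc replicon cells incubated for 2−3 weeks with inhibitor alone (0.20 μM), scored for formation of resistant colonies.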

The subject of data set [14] is Hepatitis C virus. Description: Antiviral activity against Hepatitis C virus genotype 1b infected in human HuH7 assessed as clearance of replicon cells at 0.25 uM preincubated for 2 weeks followed by 3 week rebound phase by RT-PCR analysis. The format is functional, organism-based. To be noted: Hepacivirus hominis, Huh-7. Summed up:
as §1

The test system of data set [15] is Hepatitis C virus. The experiment in a line: Antiviral activity against Hepatitis C virus genotype 1a infected in human assessed as reduction in plasma HCV RNA level administered for 10 days measured on day 11. The format is functional, organism-based. To be noted: Hepacivirus hominis, subtype 1a. The method, boiled down: (§2)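 HCV genotype 1a- and 1b-infected patients received oral 1000 mg b.i.d. together with an NS3/4A protease inhibitor at 150 mg q.d. for 10 days. The read-out was the median decrease in plasma HCV RNA (log10 IU/mL) at day 11.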

The subject of data set [16] is Hepatitis C virus. Description: Antiviral activity against Hepatitis C virus genotype 1b infected in human assessed as reduction in plasma HCV RNA level administered for 10 days measured on day 11. The format is functional, organism-based. Conditions: Hepacivirus hominis. The method, boiled down:
as §2

The structures appear in SMILES notation. Active and inactive are the calls of the source. No cut-off for these calls is given here.

By Kd is commonly meant a measure of binding affinity in units of concentration. What is called CC50 is the concentration at which the toxic effect on the cells reaches its halfway point. Lower therefore signals harm at low concentration. The compound `COc1ccc2c(c1)C=C1Cn3c-2c(C2CCCCC2)c2ccc(cc23)C(=O)NS(=O)(=O)N(C)CCCCCCN(C)C1=O` came in with a Kd in data set [1] of 0.0008 µM. Also, the CC50 in data set [2] and in data set [3] was above 25 µM each time. Moreover, the “fold change (FC)” value in the data set on Hepatitis C virus [4] was 10.

The term EC50 denotes the concentration needed to bring the measured effect to its halfway point. A higher EC50 goes with weaker potency. On to `COc1ccc2c(c1)C=C1Cn3c-2c(C2CCCCC2)c2ccc(cc23)C(=O)NS(=O)(=O)N(C)CCCCN(C)C1=O`, for which the CC50 in [2] and in [3] was above 25 µM each time. Moreover, the concentration for a half-maximal effect (EC50) in the data set with Hepatitis C virus [5] worked out at 0.075 µM.

Take `COc1ccc2c(c1)C=C1Cn3c-2c(C2CCCCC2)c2ccc(cc23)C(=O)NS(=O)(=O)N(C)CCCN(C)C1=O`: in data set [1], the Kd came to 0.007 µM. Moreover, the CC50 in data set [2] and in data set [3] was above 25 µM throughout. Also, the “fold change (FC)” value with Hepatitis C virus [4] worked out at 10.

With `COc1ccc2c(c1)C=C1Cn3c-2c(C2CCCCC2)c2ccc(cc23)C(=O)NS(=O)(=O)N(C)CCCCCNC1=O`, the concentration at 7 h in data set [6] came out at 6320 ng/g. In data set [1], this compound returned a Kd of 0.0009 µM. Further, the CC50 in data set [2] and in data set [3] was above 25 µM throughout. Besides, the “fold change (FC)” value in the data set on Hepatitis C virus [4] came out at 10.

`COc1ccc2c(c1)C=C1Cn3c-2c(C2CCCCC2)c2ccc(cc23)C(=O)NS(=O)(=O)N(C)CCN(C)CCNC1=O`: the CC50 in [2] and in data set [3] was above 25 µM throughout. The “fold change (FC)” value in the data set with Hepatitis C virus [4] was determined as 10.

The compound `COc1ccc2c(c1)C=C1Cn3c-2c(C2CCCCC2)c2ccc(cc23)C(=O)NS(=O)(=O)N2CCN(CCNC1=O)CC2` showed an equilibrium dissociation constant (Kd) in data set [1] of 0.025 µM. In addition, the CC50 in [2] and in data set [3] was above 25 µM throughout. The “fold change (FC)” value in the data set with Hepatitis C virus [4] turned out to be 10.

With `CN1CCOCCN(C)S(=O)(=O)NC(=O)c2ccc3c(C4CCCCC4)c4n(c3c2)CC(=Cc2cc(Cl)ccc2-4)C1=O`, the Kd in data set [1] came out at 0.0015 µM. The CC50 in data set [2] and in [3] was above 25 µM in each case. Further, the “fold change (FC)” value with Hepatitis C virus [4] is 10.

As for `CN1CCOCCN(C)S(=O)(=O)NC(=O)c2ccc3c(C4CCCCC4)c4n(c3c2)CC(=Cc2cc(F)ccc2-4)C1=O`, the concentration at 7 h in [6] was 6560 ng/g. The cytotoxic concentration (CC50) in data set [2] and in [3] was above 25 µM each time. In addition, in the data set with Hepatitis C virus [4], the “fold change (FC)” value is 10.

Consider `COc1ccc2c(c1)C=C1Cn3c-2c(C2CCCCC2)c2ccc(cc23)C(=O)NS(=O)(=O)N(C)CCCCNC1=O`, for which, in data set [1], the Kd turned out to be 0.0071 µM. For the same compound, the CC50 in data set [2] and in [3] was above 25 µM each time. Also, the “fold change (FC)” value in the data set with Hepatitis C virus [4] came to 10.

`COc1ccc2c(c1)C=C1Cn3c-2c(C2CCCCC2)c2ccc(cc23)C(=O)NS(=O)(=O)NCCCCN(C)C1=O`: in [1], the affinity, expressed as Kd, was 0.015 µM. The CC50 in [2] and in data set [3] was above 25 µM in each case. In addition, the “fold change (FC)” value in the data set on Hepatitis C virus [4] is given as 10.

As to `COc1ccc2c(c1)C=C1Cn3c-2c(C2CCCCC2)c2ccc(cc23)C(=O)NS(=O)(=O)N(C)CCN2CCN(CC2)C1=O`, in data set [6], the concentration at 7 h was determined as 299 ng/g. For the same compound, the CC50 in data set [2] and in data set [3] was above 25 µM each time. The “fold change (FC)” value in the data set with Hepatitis C virus [4] is reported as 10.

Consider `COc1ccc2c(c1)C[C@@H]1Cn3c-2c(C2CCCCC2)c2ccc(cc23)C(=O)NS(=O)(=O)N(C)CCOCCN(C)C1=O`, for which the concentration at 7 h in data set [6] was determined as 898 ng/g. Besides, the CC50 in [2] and in data set [3] was above 25 µM throughout. In addition, in the data set with Hepatitis C virus [4], the “fold change (FC)” value worked out at 10.

As for `COc1ccc2c(c1)C[C@H]1Cn3c-2c(C2CCCCC2)c2ccc(cc23)C(=O)NS(=O)(=O)N(C)CCOCCN(C)C1=O`, the CC50 in [2] and in [3] was above 25 µM in each case. The “fold change (FC)” value with Hepatitis C virus [4] worked out at 10.

For orientation: bioavailability means the share of a dose that reaches the circulation, judged against a reference dose that is usually intravenous. One may read the Kp as tissue or fluid exposure divided by exposure in the circulation. As for `COc1ccc2c(c1)[C@@H]1C[C@]13Cn1c-2c(C2CCCCC2)c2ccc(cc21)C(=O)NS(=O)(=O)N(C)CCOCCN(C)C3=O`, the metabolised at 0.25 h in data set [7] stood at 70%. In addition, the concentration at 7 h in data set [6] was 3200 ng/g. The CC50 in [2] and in data set [3] was above 25 µM in each case. Further, the metabolised at 0.25 h, 5 µM in data set [8] stood at 95%. This compound also showed a bioavailability in [9] of 51%. For the same compound, in [10], the Kp at 7 h is 38. In the data set with Hepatitis C virus [5], this compound registered an EC50 of 0.04 µM. Besides, the “fold change (FC)” value in the data set on Hepatitis C virus [4] was found to be 10. The same compound showed a clearance in data set [11] of 86.7 mL/min/kg.

With `COc1ccc2c(c1)C=C1CN(C)CCCCN(C)S(=O)(=O)NC(=O)c3ccc4c(C5CCCCC5)c-2n(c4c3)C1`, the CC50 in data set [2] and in [3] was above 25 µM in each case. This compound also displayed an EC50 with Hepatitis C virus [5] of 2.34 µM. In addition, the “fold change (FC)” value in the data set on Hepatitis C virus [4] is listed as 10.

Turning to `COc1ccc2c(c1)[C@H]1C[C@@]13Cn1c-2c(C2CCCCC2)c2ccc(cc21)C(=O)NS(=O)(=O)N(C)CCOCCN(C)C3=O`, the 50% cytotoxic concentration (CC50) in data set [2] and in data set [3] was above 25 µM throughout. In addition, a half-maximal response in the data set with Hepatitis C virus [5] (EC50) required 0.8 µM. In addition, in the data set on Hepatitis C virus [4], the “fold change (FC)” value amounted to 10.

Regarding `COc1ccc2c(O[C@@H]3C[C@H]4C(=O)N[C@]5(C(=O)NS(=O)(=O)C6CC6)C[C@H]5/C=C\CCCCN(C)C(=O)[C@@H]4C3)cc(-c3nc(C(C)C)cs3)nc2c1C`, the outcome in the data set with Hepatitis C virus [12], in the data set on Hepatitis C virus [13] and in the data set on Hepatitis C virus [14] was inactive. Moreover, the result in the data set on Hepatitis C virus [15] and in the data set with Hepatitis C virus [16] was Active.

The record behind these values is ChEMBL document CHEMBL3124872, “Discovery and early development of TMC647055, a non-nucleoside inhibitor of the hepatitis C virus NS5B polymerase” (J Med Chem, 2014).
